For assay [1], the target named is T1, Stromelysin-2 (Homo sapiens, UniProt P09238). Briefly: Inhibition of MMP10 (unknown origin) assessed as residual activity at 10 uM using (5-FAM/QX) FRET peptide as substrate by fluorescence assay relative to control. In short, it runs like this: (§1)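 Residual enzyme activity read at a single 10 μM inhibitor concentration, in duplicate. Fluorescence assay on cleavage of the QXL520/5-FAM FRET peptide. Buffer was 50 mM HEPES pH 7.5 with 10 mM CaCl₂, 0.01% Brij-35 and 0.1 mg/ml BSA. GM6001 served as control inhibitor. Same assay system as the IC50 determinations.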
Target sequence in this assay (P09238 99-476 limits assumed): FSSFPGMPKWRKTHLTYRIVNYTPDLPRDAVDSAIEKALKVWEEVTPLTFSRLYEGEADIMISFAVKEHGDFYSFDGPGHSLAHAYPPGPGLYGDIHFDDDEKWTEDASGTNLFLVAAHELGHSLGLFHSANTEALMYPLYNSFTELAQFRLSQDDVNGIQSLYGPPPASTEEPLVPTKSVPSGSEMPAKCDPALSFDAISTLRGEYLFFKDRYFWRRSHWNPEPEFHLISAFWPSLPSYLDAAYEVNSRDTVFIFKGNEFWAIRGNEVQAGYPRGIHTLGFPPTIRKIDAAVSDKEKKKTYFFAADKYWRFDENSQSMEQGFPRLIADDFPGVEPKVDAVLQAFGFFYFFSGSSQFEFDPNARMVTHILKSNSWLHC

Assay [2] concerns the target T2, Collagenase 3 (Homo sapiens, UniProt P45452). Briefly: Inhibition of C-terminal tagged human recombinant MMP13 catalytic domain expressed in Escherichia coli assessed as residual activity at 10 uM using (5-FAM/QX) FRET peptide as substrate by fluorescence assay relative to control. In short, it runs like this:
as §1

Assay [3] deals with T1, Stromelysin-2. The assay is described as follows: Inhibition of MMP10 (unknown origin) assessed using (5-FAM/QX) FRET peptide as substrate by fluorescence assay. In short, it runs like this:
(§2)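 IC50 from 10 concentrations in 3-fold dilution, starting at 10 μM or 100 μM, with two to six replicates. Run only for compounds leaving under 20% residual activity at 10 μM. Fluorescence read-out of QXL520/5-FAM FRET peptide cleavage in 50 mM HEPES pH 7.5, 10 mM CaCl₂, 0.01% Brij-35 and 0.1 mg/ml BSA. Four-parameter least-squares fit; GM6001 as control.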
Target sequence in this assay (P09238 whole entry): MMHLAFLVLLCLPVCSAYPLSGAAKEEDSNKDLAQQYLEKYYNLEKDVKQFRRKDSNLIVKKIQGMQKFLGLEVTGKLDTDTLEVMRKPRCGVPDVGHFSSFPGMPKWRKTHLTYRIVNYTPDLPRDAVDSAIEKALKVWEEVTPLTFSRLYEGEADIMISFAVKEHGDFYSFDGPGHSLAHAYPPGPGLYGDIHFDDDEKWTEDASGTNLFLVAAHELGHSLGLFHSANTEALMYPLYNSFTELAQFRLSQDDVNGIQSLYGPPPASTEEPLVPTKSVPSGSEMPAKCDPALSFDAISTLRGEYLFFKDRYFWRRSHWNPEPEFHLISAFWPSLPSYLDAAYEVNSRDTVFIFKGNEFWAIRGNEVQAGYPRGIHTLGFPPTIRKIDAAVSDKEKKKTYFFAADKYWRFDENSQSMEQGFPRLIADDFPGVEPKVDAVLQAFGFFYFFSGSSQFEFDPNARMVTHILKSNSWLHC

Assay [4] has as its target T2, Collagenase 3. The assay is described as follows: Inhibition of C-terminal tagged human recombinant MMP13 catalytic domain expressed in Escherichia coli using (5-FAM/QX) FRET peptide as substrate by fluorescence assay. In short, it runs like this: as §2
For assay [5], the target named is T3, Interstitial collagenase (Homo sapiens) (UniProt P03956).
T3 sequence (whole entry): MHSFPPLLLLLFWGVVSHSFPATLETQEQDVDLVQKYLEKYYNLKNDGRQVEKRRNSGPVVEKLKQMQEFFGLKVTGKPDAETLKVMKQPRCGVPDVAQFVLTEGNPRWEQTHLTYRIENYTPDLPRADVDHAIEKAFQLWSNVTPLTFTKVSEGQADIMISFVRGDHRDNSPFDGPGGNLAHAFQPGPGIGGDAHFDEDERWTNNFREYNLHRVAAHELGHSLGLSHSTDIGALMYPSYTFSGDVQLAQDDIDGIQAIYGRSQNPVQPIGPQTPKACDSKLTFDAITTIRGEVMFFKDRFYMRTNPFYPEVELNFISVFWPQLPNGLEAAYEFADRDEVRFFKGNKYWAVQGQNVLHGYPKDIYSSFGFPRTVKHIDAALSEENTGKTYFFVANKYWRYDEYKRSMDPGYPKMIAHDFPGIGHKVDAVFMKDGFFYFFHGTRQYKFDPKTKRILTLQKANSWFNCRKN
Briefly: Inhibition of MMP1 (unknown origin) assessed as residual activity at 10 uM using (5-FAM/QX) FRET peptide as substrate by fluorescence assay relative to control. In short, it runs like this: as §1

In assay [6] the target is 72 kDa type IV collagenase (Homo sapiens) (UniProt P08253). The assay is described as follows: Inhibition of C-terminal tagged human recombinant MMP2 catalytic domain expressed in Escherichia coli assessed as residual activity at 10 uM using (5-FAM/QX) FRET peptide as substrate by fluorescence assay relative to control. In short, it runs like this: as §1
Chain of 72 kDa type IV collagenase (Homo sapiens) (P08253 110-660 limits assumed): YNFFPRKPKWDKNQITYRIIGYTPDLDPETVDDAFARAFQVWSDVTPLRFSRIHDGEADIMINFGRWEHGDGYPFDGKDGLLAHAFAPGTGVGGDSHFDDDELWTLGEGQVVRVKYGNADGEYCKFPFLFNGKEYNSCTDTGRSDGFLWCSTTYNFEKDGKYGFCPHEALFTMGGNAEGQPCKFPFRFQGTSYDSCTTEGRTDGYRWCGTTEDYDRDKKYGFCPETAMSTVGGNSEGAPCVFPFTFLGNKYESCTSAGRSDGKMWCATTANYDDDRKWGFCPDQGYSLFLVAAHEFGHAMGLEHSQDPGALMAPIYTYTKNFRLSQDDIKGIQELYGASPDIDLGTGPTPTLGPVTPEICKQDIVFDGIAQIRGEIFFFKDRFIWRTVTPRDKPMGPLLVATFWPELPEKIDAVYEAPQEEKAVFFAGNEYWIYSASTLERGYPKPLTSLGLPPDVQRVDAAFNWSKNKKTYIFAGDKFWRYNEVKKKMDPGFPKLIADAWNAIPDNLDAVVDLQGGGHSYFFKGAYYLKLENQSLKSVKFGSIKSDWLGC
Assay [7] deals with Stromelysin-1 (Homo sapiens) (UniProt P08254). Briefly: Inhibition of C-terminal tagged human recombinant MMP3 catalytic domain expressed in Escherichia coli assessed as residual activity at 10 uM using (5-FAM/QX) FRET peptide as substrate by fluorescence assay relative to control. In short, it runs like this: as §1
Chain of Stromelysin-1 (Homo sapiens) (P08254 100-477 limits assumed): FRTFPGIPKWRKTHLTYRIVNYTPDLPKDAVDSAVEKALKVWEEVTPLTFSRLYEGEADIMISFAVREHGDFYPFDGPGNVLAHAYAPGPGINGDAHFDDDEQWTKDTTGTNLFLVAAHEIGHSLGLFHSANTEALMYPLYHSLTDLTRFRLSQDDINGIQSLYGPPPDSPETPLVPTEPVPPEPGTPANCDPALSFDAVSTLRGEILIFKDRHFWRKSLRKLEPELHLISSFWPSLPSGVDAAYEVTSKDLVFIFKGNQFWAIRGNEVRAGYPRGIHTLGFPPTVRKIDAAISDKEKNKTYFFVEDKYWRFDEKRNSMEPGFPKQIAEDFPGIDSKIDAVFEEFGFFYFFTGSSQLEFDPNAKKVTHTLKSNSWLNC
Assay [8] concerns the target T4, Matrilysin (Homo sapiens) (UniProt P09237).
T4 sequence (whole entry): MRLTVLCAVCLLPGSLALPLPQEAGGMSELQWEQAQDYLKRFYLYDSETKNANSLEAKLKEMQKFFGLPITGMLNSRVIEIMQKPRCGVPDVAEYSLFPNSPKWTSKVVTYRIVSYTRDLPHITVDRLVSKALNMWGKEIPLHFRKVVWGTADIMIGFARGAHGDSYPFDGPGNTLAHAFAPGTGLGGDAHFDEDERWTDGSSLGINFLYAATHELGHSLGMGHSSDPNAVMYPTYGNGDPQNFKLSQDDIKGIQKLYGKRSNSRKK
Briefly: Inhibition of C-terminal tagged human recombinant MMP7 catalytic domain expressed in Escherichia coli assessed as residual activity at 10 uM using (5-FAM/QX) FRET peptide as substrate by fluorescence assay relative to control. In short, it runs like this:
as §1

The target in assay [9] is Neutrophil collagenase (Homo sapiens) (UniProt P22894). The assay is described as follows: Inhibition of MMP8 (unknown origin) assessed as residual activity at 10 uM using (5-FAM/QX) FRET peptide as substrate by fluorescence assay relative to control. In short, it runs like this: as §1
Chain of Neutrophil collagenase (Homo sapiens) (P22894 101-467 limits assumed): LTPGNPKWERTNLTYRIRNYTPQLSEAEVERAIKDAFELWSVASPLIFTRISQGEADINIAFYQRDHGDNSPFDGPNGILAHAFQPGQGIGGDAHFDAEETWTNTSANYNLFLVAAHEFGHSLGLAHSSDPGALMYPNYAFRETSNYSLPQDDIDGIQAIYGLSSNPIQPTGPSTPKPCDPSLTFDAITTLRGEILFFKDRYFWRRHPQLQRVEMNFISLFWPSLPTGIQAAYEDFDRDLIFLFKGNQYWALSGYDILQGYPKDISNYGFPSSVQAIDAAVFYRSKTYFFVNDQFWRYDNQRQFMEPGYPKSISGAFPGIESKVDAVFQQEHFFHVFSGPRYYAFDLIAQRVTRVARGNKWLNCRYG
For assay [10], the target named is Matrix metalloproteinase-9 (Homo sapiens) (UniProt P14780). Briefly: Inhibition of MMP9 (unknown origin) assessed as residual activity at 10 uM using (5-FAM/QX) FRET peptide as substrate by fluorescence assay relative to control. In short, it runs like this: as §1
Chain of Matrix metalloproteinase-9 (Homo sapiens) (P14780 whole entry, the tested form may be a part): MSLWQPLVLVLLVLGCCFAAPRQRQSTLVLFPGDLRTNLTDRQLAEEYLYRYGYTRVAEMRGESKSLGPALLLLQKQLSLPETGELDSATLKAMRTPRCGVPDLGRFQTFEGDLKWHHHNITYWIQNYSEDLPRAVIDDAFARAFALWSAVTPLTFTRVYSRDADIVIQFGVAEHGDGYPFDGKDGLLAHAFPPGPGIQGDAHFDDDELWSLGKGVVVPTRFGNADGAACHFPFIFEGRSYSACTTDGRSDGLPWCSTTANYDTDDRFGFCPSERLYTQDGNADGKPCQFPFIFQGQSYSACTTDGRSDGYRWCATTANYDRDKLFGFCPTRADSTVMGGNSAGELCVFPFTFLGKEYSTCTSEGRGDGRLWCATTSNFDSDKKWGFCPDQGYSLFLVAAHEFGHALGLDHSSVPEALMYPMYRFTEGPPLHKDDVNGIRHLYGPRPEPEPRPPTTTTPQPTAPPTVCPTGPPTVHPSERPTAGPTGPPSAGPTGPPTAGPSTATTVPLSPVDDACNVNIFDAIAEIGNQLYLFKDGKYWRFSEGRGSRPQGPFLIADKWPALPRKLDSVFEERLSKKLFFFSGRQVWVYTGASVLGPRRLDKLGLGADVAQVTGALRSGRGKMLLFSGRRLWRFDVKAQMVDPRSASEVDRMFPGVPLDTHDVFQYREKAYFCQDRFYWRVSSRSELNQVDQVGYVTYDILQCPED
In assay [11] the target is Macrophage metalloelastase (Homo sapiens) (UniProt P39900). Briefly: Inhibition of C-terminal tagged human recombinant MMP12 catalytic domain expressed in Escherichia coli assessed as residual activity at 10 uM using (5-FAM/QX) FRET peptide as substrate by fluorescence assay relative to control. In short, it runs like this:
as §1

The target in assay [12] is Matrix metalloproteinase-14 (Homo sapiens) (UniProt P50281). The assay is described as follows: Inhibition of C-terminal tagged human recombinant MMP14 catalytic domain expressed in Escherichia coli assessed as residual activity at 10 uM using (5-FAM/QX) FRET peptide as substrate by fluorescence assay relative to control. In short, it runs like this:
as §1

Chain of Macrophage metalloelastase (Homo sapiens) (P39900 106-470 limits assumed): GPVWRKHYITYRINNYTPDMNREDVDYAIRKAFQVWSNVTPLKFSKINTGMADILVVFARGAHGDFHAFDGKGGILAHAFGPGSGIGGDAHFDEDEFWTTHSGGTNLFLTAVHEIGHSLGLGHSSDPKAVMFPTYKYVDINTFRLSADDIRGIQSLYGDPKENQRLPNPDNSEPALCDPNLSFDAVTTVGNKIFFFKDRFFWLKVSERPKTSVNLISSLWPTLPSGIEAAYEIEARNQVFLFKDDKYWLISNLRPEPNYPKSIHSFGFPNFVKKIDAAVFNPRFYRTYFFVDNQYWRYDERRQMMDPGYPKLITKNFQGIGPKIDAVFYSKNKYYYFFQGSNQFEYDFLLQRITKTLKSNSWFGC

`COc1cc(CNC(=O)C#Cc2cn(Cc3ccc(-c4cnco4)cc3)c(=O)[nH]c2=O)ccc1F`: the Activity in assay [1] was found to be 2.8%; in assay [2], 0.4%; in assay [5], 100%; in [6], 100%; in [7], 37.3%; in assay [8] it was 87.1%. Further, the Activity was determined as 96.7% in assay [9], 97.8% in assay [10], 88.5% in assay [11] and 97.6% in assay [12]. Also, the IC50 was 0.031 µM in assay [3] (read-out: IC50), 0.0245 to 0.0295 µM in assay [3] (read-out: pIC50 (converted)), 0.005 µM in assay [4] (read-out: IC50) and 0.00363 to 0.0055 µM in assay [4] (read-out: pIC50 (converted)).

For the origin of these results see ChEMBL document CHEMBL4028865, “Targeted Polypharmacology: Discovery of a Highly Potent Non-Hydroxamate Dual Matrix Metalloproteinase (MMP)-10/-13 Inhibitor” (J Med Chem, 2017).
